{"data": "Published values gathered from unrelated publications", "cell line": "HCT-116", "observed": "cell growth or viability", "note": "Lines come from different studies, so protocols differ."}
{"Structure (SMILES)": "Cc1nc(N(C)c2ccc3c(c2)/C(=C/c2ccccc2Cl)C(=O)N3C)c2ccccc2n1", "method": "MTT", "endpoint": "IC50", "value": "4.11 µM"}
{"Structure (SMILES)": "COc1ccc(-c2cc(-c3cccc(Br)c3)c3c(=O)[nH]c(=O)[nH]c3n2)cc1", "method": "MTT", "time": "48 h", "endpoint": "IC50", "value": "9.77 µM"}
{"Structure (SMILES)": "COc1nc(NCc2cn(-c3ccc(NC(=O)c4ccc(C)cc4)cc3)nn2)nc(OC)n1", "method": "MTT", "time": "72 h", "endpoint": "IC50", "value": "0.0599 µM"}
{"Structure (SMILES)": "COc1ccc(-c2cc(-c3c(OC)cccc3OC)c3c(=O)n(C)c(=O)n(C)c3n2)cc1", "method": "MTT", "time": "48 h", "endpoint": "IC50", "value": "5.44 µM"}
{"Structure (SMILES)": "COc1cccc2c1C(=O)c1c(O)c3c(c(O)c1C2=O)C[C@@](O)(C(=O)CO)C[C@@H]3O[C@H]1C[C@H](N)[C@H](O)[C@H](C)O1", "method": "MTT", "time": "72 h", "endpoint": "IC50", "value": "0.83 µM"}
{"Structure (SMILES)": "C=CC(=O)c1cccnc1Nc1cccc(C(F)(F)F)c1", "method": "CCK-8", "time": "72 h", "endpoint": "GI50", "value": "34.9 µM"}
{"Structure (SMILES)": "COc1ccc(-c2cc(-c3cc(OC)ccc3OC)c3c(=O)n(C)c(=O)n(C)c3n2)cc1", "method": "MTT", "time": "48 h", "endpoint": "IC50", "value": "11.1 µM"}
{"Structure (SMILES)": "COc1nc(NCc2cn(-c3ccc(NC(=O)c4ccc(F)cc4)cc3)nn2)nc(OC)n1", "method": "MTT", "time": "72 h", "endpoint": "IC50", "value": "0.0122 µM"}
{"Structure (SMILES)": "Cc1ccc(-c2cc(-c3ccc(N(C)C)cc3)c3c(=O)n(C)c(=O)n(C)c3n2)cc1", "method": "MTT", "time": "48 h", "endpoint": "IC50", "value": "12 µM"}
{"Structure (SMILES)": "COc1cc2ncnc(Nc3ccc4c(c3)/C(=C/c3cccc(Cl)c3)C(=O)N4C)c2cc1OC", "method": "MTT", "endpoint": "IC50", "value": "8.36 µM"}
{"Structure (SMILES)": "Cc1ccc(-c2cc(-c3ccc(N(C)C)cc3)c3c(=O)[nH]c(=O)[nH]c3n2)cc1", "method": "MTT", "time": "48 h", "endpoint": "IC50", "value": "7.66 µM"}
{"Structure (SMILES)": "COc1nc(NCc2cn(-c3ccc(NC(=O)c4ccc([N+](=O)[O-])cc4)cc3)nn2)nc(OC)n1", "method": "MTT", "time": "72 h", "endpoint": "IC50", "value": "0.0578 µM"}
{"Structure (SMILES)": "Cc1nc(Nc2ccc3c(c2)/C(=C/c2ccccc2)C(=O)N3Cc2ccccc2)c2ccccc2n1", "method": "MTT", "endpoint": "IC50", "value": "3.39 µM"}
{"Structure (SMILES)": "COc1ccc(NC(=O)c2ccc(-n3cc(CNc4nc(OC)nc(OC)n4)nn3)cc2)cc1", "method": "MTT", "time": "72 h", "endpoint": "IC50", "value": "0.0123 µM"}
{"Structure (SMILES)": "Cc1nc(Nc2ccc3c(c2)CC(=O)N3)c2ccccc2n1", "method": "MTT", "endpoint": "IC50", "value": "12.3 µM"}
{"Structure (SMILES)": "Cc1ccc(-c2cc(-c3ccc(Cl)c(F)c3)c3c(=O)n(C)c(=O)n(C)c3n2)cc1", "method": "MTT", "time": "48 h", "endpoint": "IC50", "value": "21.4 µM"}
{"Structure (SMILES)": "COc1nc(NCc2cn(-c3ccc(C(=O)Nc4ccc(F)cc4)cc3)nn2)nc(OC)n1", "method": "MTT", "time": "72 h", "endpoint": "IC50", "value": "0.0341 µM"}
{"Structure (SMILES)": "Cc1nc(Nc2ccc3c(c2)/C(=C/c2ccccc2C)C(=O)N3)c2ccccc2n1", "method": "MTT", "endpoint": "IC50", "value": "9.25 µM"}
{"Structure (SMILES)": "Cc1ccc(-c2cc(-c3ccc(Cl)cc3)c3c(=O)n(C)c(=O)n(C)c3n2)cc1", "method": "MTT", "time": "48 h", "endpoint": "IC50", "value": "5.87 µM"}
{"Structure (SMILES)": "Cc1nc(Nc2ccc3c(c2)/C(=C/c2ccccc2Cl)C(=O)N3)c2ccccc2n1", "method": "MTT", "endpoint": "IC50", "value": "3.67 µM"}
{"Structure (SMILES)": "COc1ccc(-c2cc(-c3ccccc3Cl)c3c(=O)[nH]c(=O)[nH]c3n2)cc1", "method": "MTT", "time": "48 h", "endpoint": "IC50", "value": "13.4 µM"}
{"Structure (SMILES)": "COc1nc(NCc2cn(-c3ccc(C(=O)Nc4ccc(Br)cc4)cc3)nn2)nc(OC)n1", "method": "MTT", "time": "72 h", "endpoint": "IC50", "value": "0.0279 µM"}
{"Structure (SMILES)": "C=CC(=O)c1cccnc1Nc1cc(C(F)(F)F)ccc1OC", "method": "CCK-8", "time": "72 h", "endpoint": "GI50", "value": "12.3 µM"}
{"Structure (SMILES)": "COc1cc2ncnc(N(C)c3ccc4c(c3)/C(=C/c3ccccc3)C(=O)N4C)c2cc1OC (mixture of isomers)", "method": "MTT", "endpoint": "IC50", "value": "6.91 µM"}
{"Structure (SMILES)": "O=C(O)c1ccccc1Nc1cccc(C(F)(F)F)c1", "method": "CCK-8", "time": "72 h", "endpoint": "GI50", "value": "> 40 µM"}
{"Structure (SMILES)": "CC(=NNC(=O)COc1ccc2c(C)c(Cc3ccccc3)c(=O)oc2c1C)c1ccc(Br)cc1", "method": "MTT", "concentration": "100 µg/mL", "endpoint": "viability", "value": "33.6%"}
